Screens deposited in PubChem BioAssay by Sanford-Burnham Center for Chemical Genomics.
This is a sample that favours compounds with a hit; in the whole collection about 3% have one here.
SENP6 inh: blocks the human protease SENP6. Q9GZR1. Recombinant SENP6 catalytic domain, aminoluciferin luminescence. inhibition, % at 10 µM. actives 1.8% (n = 330,000);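 active means inhibition above about 50% at the single tested dose, limit read from the data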;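 further: plate controls were DMSO wells with enzyme for no effect and DMSO wells lacking enzyme for full effect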
Target sequence (Q9GZR1 628-1112 limits assumed): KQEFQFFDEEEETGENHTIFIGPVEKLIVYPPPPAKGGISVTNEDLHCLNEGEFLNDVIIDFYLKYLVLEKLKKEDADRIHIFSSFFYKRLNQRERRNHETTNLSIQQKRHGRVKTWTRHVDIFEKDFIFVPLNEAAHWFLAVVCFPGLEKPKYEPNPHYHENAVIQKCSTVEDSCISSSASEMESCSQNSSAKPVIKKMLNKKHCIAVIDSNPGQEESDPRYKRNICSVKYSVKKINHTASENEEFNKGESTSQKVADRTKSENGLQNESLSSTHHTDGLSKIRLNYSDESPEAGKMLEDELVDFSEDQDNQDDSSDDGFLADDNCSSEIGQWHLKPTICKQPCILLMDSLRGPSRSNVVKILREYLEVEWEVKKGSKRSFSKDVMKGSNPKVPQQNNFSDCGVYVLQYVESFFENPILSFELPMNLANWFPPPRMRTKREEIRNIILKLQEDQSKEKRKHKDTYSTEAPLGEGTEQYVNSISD
Apaf-1 inh: blocks human Apaf-1 apoptosome activity; reconstituted apoptosome caspase-3 activity, DEVD-Rh110 fluorescence; AID 489030; inhibition, % at 20 µM; actives 0.71% (n = 330,000); O14727; active means inhibition of at least 40% at 20 µM;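 further: plate controls were DMSO wells for no effect and DEVD-CHO caspase inhibitor wells for full effect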
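System: reconstituted apoptosome with Apaf-1, cytochrome c, caspase-9, procaspase-3, dATP; Signal: Rh110 fluorescence intensity; Schedule: 30 min compound preincubation, 50 min activation, room temperature; Reagent: cytochrome c trigger plus (Z-DEVD)2-Rh110 caspase-3 substrate.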
UBC13 polyUb: human UBC13 polyubiquitination inhibition | P61088 | inhibition, % at 20 µM | UBC13 polyubiquitin chain formation, TR-FRET | actives 0.47% (n = 330,000); in the data active means inhibition above about 45%, passing the limit was not always enough
Target sequence (P61088 whole entry, looked up): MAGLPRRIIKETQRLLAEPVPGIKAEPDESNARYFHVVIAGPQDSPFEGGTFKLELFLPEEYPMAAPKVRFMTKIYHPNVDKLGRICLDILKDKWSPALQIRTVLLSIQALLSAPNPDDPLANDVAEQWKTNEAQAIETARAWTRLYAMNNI
SENP8 block-1: inhibitors of human SENP8 protease. actives 1.2% (n = 330,000). Q96LD8. purified SENP8, Z-RLRGG-aminoluciferin cleavage, luminescence. inhibition, % at 10 µM; in the data active means inhibition above about 50%
SENP8 block-2: inhibitors of human SENP8 protease; Q96LD8; AID 602440; recombinant SENP8, Nedd8 substrate fluorescence; actives 0.64% (n = 360,000); inhibition, % at 20 µM; in the data active means inhibition mostly above about 40%, no sharp cut-off; inactive means mostly below about 27%
SENP7 block: blocks the human protease SENP7. actives 1.5% (n = 330,000). AID 434973. recombinant SENP7, Z-RLRGG-aminoluciferin luminescence, 40 min. Q9BQF6. inhibition, % at 5 µM;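 active means inhibition above about 50% at the single test dose, limit read from the data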;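 further: plate controls were DMSO with enzyme for no effect and no enzyme buffer wells for full effect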
SENP8 conf: human SENP8 inhibition, confirmed; shares compounds with SENP7 block; Recombinant SENP8, Z-RLRGG-aminoluciferin luminescence, 60 min; inhibition, % at 12.5 µM; actives 40% (n = 6,200); AID 488912;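 active means mean inhibition across replicates above about 50%, limit read from the data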
SENP6 conf: human SENP6 inhibition, confirmed | inhibition, % at 12.5 µM | recombinant SENP6, Z-RLRGG-aminoluciferin luminescence | shares compounds with SENP7 block | actives 58% (n = 6,200)
SENP7 confirm: human SENP7 inhibition, confirmed; shares compounds with SENP7 block; recombinant SENP7, Z-RLRGG-aminoluciferin luminescence, 40 min; inhibition, % at 12.5 µM; actives 69% (n = 6,200); AID 488917
Casp3 SENP sel: selectivity test for SENP inhibitors: human caspase-3 inhibition | shares compounds with SENP7 block | purified caspase-3, Z-DEVD-aminoluciferin luminescence, 60 min | inhibition, % at 12.5 µM | actives 60% (n = 6,200) | AID 488918;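 active means mean inhibition above about 50%, limit read from the data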;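 further: plate controls were enzyme with DMSO for no effect and wells without caspase-3 for full effect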
SENP luc ctr: counter-screen for SENP inhibitors: luminescence interference | shares compounds with SENP7 block | Pre-incubated SENP8/Z-RLRGG-aminoluciferin, luciferase luminescence interference | inhibition, % at 12.5 µM | actives 39% (n = 6,200);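 active means mean inhibition above about 50% when retested at one dose, limit read from the data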;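 further: plate controls were DMSO wells with completed reaction for no effect and substrate without enzyme for full effect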
An asterisk follows results filed as active; i = inactive; nt = no result given.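 How the source made its calls, unless noted: active means mean inhibition above about 50% in the one-dose retest (limit read from the data); inactive means the rest.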

SMILES	SENP6 inh	Apaf-1 inh	UBC13 polyUb	SENP8 block-1	SENP8 block-2	SENP7 block	SENP8 conf	SENP6 conf	SENP7 confirm	Casp3 SENP sel	SENP luc ctr
O=C(O)c1ccc(N=Nc2c(O)ccc3ncccc23)cc1	97*	18	-147	97*	38	100*	99*	99*	102*	89*	62*
Cc1ccccc1/C=N/Nc1nc2ccccc2[nH]1	-7	13	2	-17	-106	-9	nt	nt	nt	nt	nt
Cc1cnc(C(=O)Nc2ccccc2F)cn1	68*	-5	1	31	18	37	-10	24	74*	75*	13
O=C(Nc1ccc(Br)c(Cl)c1)c1ccco1	84*	4	11	46	17	70*	61*	58*	84*	41	69*
CCOC(=O)Cc1csc(NC(=O)CSc2ncnc3c2cnn3-c2ccc(OC)cc2)n1	75*	24	-7	71*	-333	52*	42	69*	59*	84*	12
Cc1ccc(C(=O)Nc2nc3ccc(S(C)(=O)=O)cc3s2)s1	68*	-5	14	51*	-202	47	5	53*	43	62*	23
CC(C)(C)NC(=O)N1CCn2cccc2C1c1ccccc1F (centres undefined)	-24	-4	-6	4	-1	97*	1	8	8	8	6
CC(Cc1ccccc1)N1C(=O)c2cccc([N+](=O)[O-])c2C1=O (centres undefined)	0	7	0	-10	14	-12	nt	nt	nt	nt	nt
C=CCNC(=S)NCC	17	0	-3	-1	15	8	nt	nt	nt	nt	nt
O=C(CCl)Nc1cc2[nH]c(=O)[nH]c2cc1Br	-9	-3	-8	4	22	-1	nt	nt	nt	nt	nt
COc1ccc(CSc2nc3ccccc3[nH]2)cc1	96*	1	4	88*	27	94*	92*	94*	100*	92*	93*
COc1ccc(-c2ccc(-c3noc(-c4ccccc4C)n3)c(OC)n2)cc1	-14	2	44	0	-417	1	nt	nt	nt	nt	nt
CCNC(=S)NNC(=O)c1cc(-c2ccc(OC)cc2)nc2ccccc12	93*	17	-11	91*	-415	95*	96*	96*	100*	97*	90*
Clc1cccc(-c2nc(-c3ccccn3)no2)c1	96*	9	4	92*	15	98*	97*	98*	102*	97*	97*
CC(/C=N/NC(=O)c1ccccc1C)=C\c1ccccc1	2	-7	6	3	15	8	nt	nt	nt	nt	nt
O=C(O)c1ccc(/C=N/Nc2ccc(F)cc2F)cc1	101*	-7	-19	96*	-54	99*	99*	100*	103*	98*	99*
Clc1ccc(/C=C/c2nc3ccccc3[nH]2)c(Cl)c1	100*	-1	-4	97*	-273	99*	99*	100*	104*	98*	34
COc1cc(C(=S)N2CCN(C(c3ccccc3)c3ccccc3)CC2)cc(OC)c1O	0	9	5	9	9	2	nt	nt	nt	nt	nt
OC(c1ccc(OCc2ccccc2)cc1)c1nnc(-c2ccccc2)o1 (centres undefined)	50*	17	6	29	14	13	31	33	56*	18	20
COc1ccc(C(=O)OCC(=O)c2ccc(Br)s2)c(OC)c1	-2	18	0	3	1	-4	nt	nt	nt	nt	nt
Cc1noc(C)c1COc1cccc(C(=O)Nc2ccc(OCc3ccccc3)cc2)c1	57*	9	2	16	26	34	9	7	4	4	-6
O=C(c1ccco1)[C@@H]1[C@@H]2C(=O)N(c3ccc(Br)cc3)C(=O)[C@@H]2C2c3ccccc3C=CN21 (some centres undefined)	nt	nt	nt	nt	-103	nt	nt	nt	nt	nt	nt
O=C(O)c1ccc2cc(-c3ccccc3)[nH]c2c1	95*	0	5	97*	-454	100*	7	101*	104*	48	50*
COc1ccc(OC)c(CNC(=O)c2coc(=O)c3ccccc23)c1	-17	-5	-4	0	3	0	nt	nt	nt	nt	nt
Cc1csc(NC(=O)c2ccc(N3CCCC3=O)cc2)n1	77*	-3	1	63*	-19	79*	18	23	63*	85*	37
SMILES	SENP6 inh	Apaf-1 inh	UBC13 polyUb	SENP8 block-1	SENP8 block-2	SENP7 block	SENP8 conf	SENP6 conf	SENP7 confirm	Casp3 SENP sel	SENP luc ctr
COc1ccc(-c2nsc3c(N4CCCC4)ncnc23)cc1	52*	4	7	15	-274	74*	38	34	51*	58*	17
CCn1nccc1C(=O)Nc1ccc(C)c(C)c1	70*	-10	-2	65*	10	82*	69*	64*	91*	84*	75*
O=C(NNS(=O)(=O)c1ccc(F)cc1)c1cc2ccccc2cc1O	-6	-1	8	4	-95	13	nt	nt	nt	nt	nt
O=C(Cn1cc(C(=O)C(F)(F)F)c2ccccc21)N1CCOCC1	-30	-7	-13	-10	3	-2	nt	nt	nt	nt	nt
Cc1noc(C)c1C(=O)Nc1sc(C)c(-c2ccccc2)c1C#N	-2	-3	12	-1	-2	0	nt	nt	nt	nt	nt
O=C(Nc1nnc(SCc2ccccc2)s1)c1cccs1	86*	6	-6	69*	-197	53*	-4	25	36	30	6
Cc1ccccc1NC(=S)N1CCN(c2ccccc2C)CC1	-11	4	-5	-12	7	-12	nt	nt	nt	nt	nt
CN(C)c1ccc(/C=N/NC(=O)c2ccccn2)cc1	80*	-12	-14	76*	-121	91*	10	85*	98*	95*	66*
Cc1ccccc1OCC(=O)O/N=C(\N)Cc1cccs1	-17	6	-11	-8	3	-9	nt	nt	nt	nt	nt
COC(=O)c1ccccc1NC1OC(=O)c2ccccc21 (centres undefined)	-9	-2	4	3	i	0	nt	nt	nt	nt	nt
C[C@@H]1CN([C@H](C)CO)C(=O)CCCn2nncc2CO[C@H]1CN(C)S(=O)(=O)c1cccc(F)c1	nt	nt	nt	nt	3	nt	nt	nt	nt	nt	nt
O=C(Nc1ccc(-c2nc3ccccc3s2)c(OC(=O)c2ccccc2)c1)c1ccccc1	6	-9	44	5	16	65*	5	2	-6	-4	-12
